The text below walks through data of ChEMBL document CHEMBL4043227, “Novel xanthone-polyamine conjugates as catalytic inhibitors of human topoisomerase IIα” (Bioorg Med Chem Lett, 2017).

pIC50: −log10 of the molar value. Activity calls are given as the source filed them. The calls are words filed in the database; no cut-off is given here. Some results are limits rather than exact numbers.

In series [1] the target is T1, DNA topoisomerase 2-alpha (Homo sapiens, UniProt P11388). Put plainly: Inhibition of 3 nM recombinant human topoisomerase-2alpha catalytic activity expressed in Saccharomyces cerevisiae JEL1 harboring topoisomerase1 deletion mutant assessed as reduction in supercoiled pBR322 DNA relaxation after 4 mins by ethidium bromide staining based agarose gel electrophoresis. The essentials:
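Topo IIα at 3 nM relaxes negatively supercoiled DNA, with no-enzyme and enzyme-only controls. Supercoiled (form I) and nicked (form II) bands are resolved on gel, and IC50 is estimated from the gels. Gels represent 2-4 independent experiments.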
Target sequence in this assay (P11388 whole entry, looked up, stated change not applied): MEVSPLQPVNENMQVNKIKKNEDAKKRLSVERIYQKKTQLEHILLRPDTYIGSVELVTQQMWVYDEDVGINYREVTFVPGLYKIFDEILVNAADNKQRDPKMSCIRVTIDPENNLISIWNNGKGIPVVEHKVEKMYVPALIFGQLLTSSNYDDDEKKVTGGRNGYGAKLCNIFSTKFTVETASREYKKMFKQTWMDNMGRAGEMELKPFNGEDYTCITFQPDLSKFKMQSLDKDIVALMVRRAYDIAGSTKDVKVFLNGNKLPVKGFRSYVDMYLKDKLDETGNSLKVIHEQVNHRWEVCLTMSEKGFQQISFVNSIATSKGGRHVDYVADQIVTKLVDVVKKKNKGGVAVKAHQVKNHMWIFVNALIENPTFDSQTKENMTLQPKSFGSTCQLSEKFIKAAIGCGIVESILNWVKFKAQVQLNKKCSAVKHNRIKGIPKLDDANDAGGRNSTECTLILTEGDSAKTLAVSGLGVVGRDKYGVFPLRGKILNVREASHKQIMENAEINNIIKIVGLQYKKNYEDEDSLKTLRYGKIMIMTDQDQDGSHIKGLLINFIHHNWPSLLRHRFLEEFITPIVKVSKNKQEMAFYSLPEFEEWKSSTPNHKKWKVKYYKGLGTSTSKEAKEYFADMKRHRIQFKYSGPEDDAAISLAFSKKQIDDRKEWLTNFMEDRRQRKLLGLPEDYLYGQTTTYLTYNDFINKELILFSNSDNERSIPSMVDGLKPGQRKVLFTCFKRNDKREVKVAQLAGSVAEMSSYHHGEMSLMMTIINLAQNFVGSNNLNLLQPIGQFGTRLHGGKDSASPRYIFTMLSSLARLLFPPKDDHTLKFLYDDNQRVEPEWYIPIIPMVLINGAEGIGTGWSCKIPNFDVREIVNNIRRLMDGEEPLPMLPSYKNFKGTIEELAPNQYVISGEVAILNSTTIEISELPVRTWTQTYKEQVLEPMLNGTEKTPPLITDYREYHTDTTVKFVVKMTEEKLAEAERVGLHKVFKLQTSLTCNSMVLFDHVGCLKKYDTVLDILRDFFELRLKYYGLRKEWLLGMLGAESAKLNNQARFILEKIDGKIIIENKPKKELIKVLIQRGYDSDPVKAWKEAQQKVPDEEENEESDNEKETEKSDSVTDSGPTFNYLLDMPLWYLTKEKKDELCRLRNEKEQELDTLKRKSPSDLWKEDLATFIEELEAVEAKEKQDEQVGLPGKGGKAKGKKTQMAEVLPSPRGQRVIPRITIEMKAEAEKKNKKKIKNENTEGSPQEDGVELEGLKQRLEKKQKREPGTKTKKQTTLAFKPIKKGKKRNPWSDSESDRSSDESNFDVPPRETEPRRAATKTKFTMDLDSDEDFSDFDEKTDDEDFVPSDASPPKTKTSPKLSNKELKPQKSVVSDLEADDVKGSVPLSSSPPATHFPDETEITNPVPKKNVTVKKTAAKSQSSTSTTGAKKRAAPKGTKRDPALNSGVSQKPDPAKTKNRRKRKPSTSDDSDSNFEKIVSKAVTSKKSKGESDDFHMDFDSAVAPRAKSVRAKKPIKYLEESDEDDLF

For series [2], the target named is T1, DNA topoisomerase 2-alpha. Put plainly: Inhibition of recombinant human topoisomerase-2alpha expressed in Saccharomyces cerevisiae JEL1 harboring topoisomerase1 deletion mutant assessed as reduction in enzyme-mediated [gamma32P]ATP hydrolysis using relaxed pBR322 DNA as substrate after 8 mins.
Target sequence in this assay (P11388 whole entry, looked up, stated change not applied): as above
The target of series [3] is T1, DNA topoisomerase 2-alpha. The series is described as follows: Inhibition of 150 nM recombinant human topoisomerase-2alpha catalytic activity expressed in Saccharomyces cerevisiae JEL1 harboring topoisomerase1 deletion mutant assessed as reduction in enzyme-mediated relaxed pBR322 DNA strand passage after 2 mins in presence of APP(NH)P by ethidium bromide staining based agarose gel electrophoresis. The essentials:
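Topo IIα at 150 nM with relaxed DNA as substrate, ATP replaced by the non-hydrolysable analogue APP(NH)P, so only events up to strand passage are scored. Catenated DNA is read at the gel origin against relaxed DNA bands, with no-enzyme and enzyme-only controls. Gels represent at least 3 independent experiments.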
Target sequence in this assay (P11388 whole entry, looked up, stated change not applied): as above

The target in series [4] is T1, DNA topoisomerase 2-alpha. The series is described as follows: Inhibition of 150 nM recombinant human topoisomerase-2alpha catalytic activity expressed in Saccharomyces cerevisiae JEL1 harboring topoisomerase1 deletion mutant assessed as reduction in supercoiled pBR322 DNA relaxation at 10 uM after 4 mins by ethidium bromide staining based agarose gel electrophoresis. The essentials: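 Control relaxation run at high enzyme (150 nM topo IIα) to match the cleavage assay. Negatively supercoiled DNA substrate, with no-enzyme and enzyme-only controls, read on gel.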
Target sequence in this assay (P11388 whole entry): as the sequence (P11388 whole entry, looked up, stated change not applied) above

Series [5] has as its target T1, DNA topoisomerase 2-alpha. The series is described as follows: Ratio of IC50 for recombinant human topoisomerase-2alpha expressed in Saccharomyces cerevisiae JEL1 harboring topoisomerase1 deletion mutant assessed as enzyme-mediated decatenation of kinetoplast DNA to IC50 for recombinant human topoisomerase-2alpha catalytic activity expressed in Saccharomyces cerevisiae JEL1 harboring topoisomerase1 deletion mutant assessed as reduction in supercoiled pBR322 DNA relaxation.
Target sequence in this assay (P11388 whole entry): as the sequence (P11388 whole entry, looked up, stated change not applied) above

Series [6] addresses T1, DNA topoisomerase 2-alpha. The series is described as follows: Inhibition of recombinant human topoisomerase-2alpha expressed in Saccharomyces cerevisiae JEL1 harboring topoisomerase1 deletion mutant assessed as reduction in etoposide induced enzyme-mediated DNA cleavage up to 100 uM by ethidium bromide staining based agarose gel electrophoresis. The essentials:
(§1)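 Competition assay: 5-100 µM xanthone (one compound only up to 10 µM, for solubility) is added with 100 µM etoposide. Enzyme double-strand break levels are expressed relative to etoposide alone, set to 100%. Mean ± SD of 2-3 independent experiments.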
Target sequence in this assay (P11388 whole entry): as the sequence (P11388 whole entry, looked up, stated change not applied) above

Series [7] deals with T1, DNA topoisomerase 2-alpha. The series is described as follows: Inhibition of recombinant human topoisomerase-2alpha expressed in Saccharomyces cerevisiae JEL1 harboring topoisomerase1 deletion mutant assessed as enzyme-mediated supercoiled pBR322 cleavable complex formation up to 10 uM in presence of CaCl2 by ethidium bromide staining based agarose gel electrophoresis. The essentials:
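Cleavage reactions contain CaCl2, which raises baseline topo IIα DNA cleavage about 10- to 15-fold. Enzyme at 150 nM with negatively supercoiled DNA. Xanthones are tested up to 10 µM, with no-enzyme and enzyme-only controls.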
Target sequence in this assay (P11388 whole entry): as the sequence (P11388 whole entry, looked up, stated change not applied) above

Series [8] has as its target T1, DNA topoisomerase 2-alpha. Put plainly: Poison activity at recombinant human topoisomerase-2alpha expressed in Saccharomyces cerevisiae JEL1 harboring topoisomerase1 deletion mutant assessed as enzyme-mediated supercoiled pBR322 cleavable complex formation at 2.5 to 100 uM after 6 mins by ethidium bromide staining based agarose gel electrophoresis. The essentials: (§2)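 Double-strand DNA cleavage by topo IIα (150 nM) on negatively supercoiled DNA, tested at 2.5, 10, 50 and 100 µM (one compound only up to 10 µM). Linear form III is resolved from forms I and II on ethidium-stained gels. Cleavage is normalised to the no-drug control set to 1, with 100 µM etoposide as reference. SD of 2-3 independent experiments.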
Target sequence in this assay (P11388 whole entry): as the sequence (P11388 whole entry, looked up, stated change not applied) above

For series [9], the target named is T1, DNA topoisomerase 2-alpha. The series is described as follows: Inhibition of recombinant human topoisomerase-2alpha expressed in Saccharomyces cerevisiae JEL1 harboring topoisomerase1 deletion mutant assessed as reduction in enzyme-mediated [gamma32P]ATP hydrolysis up to 50 uM after 8 mins.
Target sequence in this assay (P11388 whole entry): as the sequence (P11388 whole entry, looked up, stated change not applied) above
In series [10] the target is T1, DNA topoisomerase 2-alpha. The series is described as follows: Inhibition of recombinant human topoisomerase-2alpha catalytic activity expressed in Saccharomyces cerevisiae JEL1 harboring topoisomerase1 deletion mutant assessed as reduction in supercoiled pBR322 DNA relaxation at 10 uM in presence of spermidine by ethidium bromide staining based agarose gel electrophoresis. The essentials:
(§3)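 Negatively supercoiled plasmid relaxed by 3 nM topoisomerase IIα with polyamine (spermidine or spermine) added. Controls were DNA without enzyme and enzyme without inhibitor. Products resolved on gels with supercoiled (form I) and nicked (form II) markers, then quantified. Error bars are standard error of the mean for 2 independent experiments.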

For series [11], the target named is T1, DNA topoisomerase 2-alpha. Put plainly: Inhibition of 3 nM recombinant human topoisomerase-2alpha catalytic activity expressed in Saccharomyces cerevisiae JEL1 harboring topoisomerase1 deletion mutant assessed as reduction in supercoiled pBR322 DNA relaxation at 10 uM after 4 mins by ethidium bromide staining based agarose gel electrophoresis. The essentials: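 Relaxation of negatively supercoiled plasmid by 3 nM topoisomerase IIα was read from gel mobility (supercoiled form I vs nicked form II). Controls were DNA without enzyme and enzyme-treated DNA without compound. Gels are representative of 2-4 independent experiments.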

Series [12] addresses T1, DNA topoisomerase 2-alpha. Put plainly: Inhibition of recombinant human topoisomerase-2alpha catalytic activity expressed in Saccharomyces cerevisiae JEL1 harboring topoisomerase1 deletion mutant assessed as reduction in supercoiled pBR322 DNA relaxation at 10 uM in presence of spermine by ethidium bromide staining based agarose gel electrophoresis. The essentials: as §3

Series [13] concerns the target T1, DNA topoisomerase 2-alpha. Put plainly: Inhibition of recombinant human topoisomerase-2alpha expressed in Saccharomyces cerevisiae JEL1 harboring topoisomerase1 deletion mutant assessed as reduction in etoposide induced enzyme-mediated DNA cleavage up to 10 uM by ethidium bromide staining based agarose gel electrophoresis. The essentials:
as §1

The target in series [14] is T1, DNA topoisomerase 2-alpha. The series is described as follows: Poison activity at recombinant human topoisomerase-2alpha expressed in Saccharomyces cerevisiae JEL1 harboring topoisomerase1 deletion mutant assessed as enzyme-mediated supercoiled pBR322 cleavable complex formation up to 10 uM after 6 mins by ethidium bromide staining based agarose gel electrophoresis. The essentials:
as §2

A short description of series [15]: Solubility of the compound in Tris-HCl at pH 7.9 at 50 to 100 uM. The series is classed as physicochemical. To be noted: buffer, pH 7.9, 100 µM.

In the case of `NCCCCNCCCN` [SPERMIDINE], the pIC50 in [1] is under 3.00.
As to `NCCCCNCCCNCC(O)COc1cc(O)c2c(=O)c3ccccc3oc2c1` (stereo not given), the negative logarithm of the IC50 (pIC50) in series [2] is 5.00; in [3], over 5.00. Also, the inhibition result in series [4] and in [6] was “Active” each time. Also, in [5], the Ratio IC50 was 2 to 3. The inhibition entry in series [7] and in series [9] was “inactive” in each case. Also, the outcome in series [8] was inactive.
Regarding `NCCCCNCC(O)COc1cc(O)c2c(=O)c3ccccc3oc2c1` (stereo not given), the negative-log IC50 (pIC50) in series [1] is 5.30 to 5.60. For the same compound, the result in series [8] was inactive.
Regarding `NCCCNCC(O)COc1cc(O)c2c(=O)c3ccccc3oc2c1` (stereo not given), in [1], the negative-log IC50 (pIC50) is 6.00. In addition, the inhibition entry in series [4] and in series [6] was “Active” in each case. Also, in series [5], the Ratio IC50 lay within 2 to 3. In addition, the inhibition entry in [7] was “inactive”. In addition, the outcome in series [8] was inactive.
In the case of `O=c1c2ccccc2oc2cc(O)cc(O)c12`, the inhibition result in [10], in series [11], in series [12], in series [4] and in series [7] was “inactive” in each case. Further, the pIC50 in series [1] was at most 4.00. The Ratio IC50 in series [5] fell in the range of 2 to 3. In addition, the result in series [8] was inactive.
As for `NCCCNCCCCNCCCN` [SPERMINE], the pIC50 in [1] is under 3.00.
For the compound `Cl.Cl.Cl.Cl.NCCCNCCCCNCCCNCC(O)COc1cc(O)c2c(=O)c3ccccc3oc2c1` (stereo not given), the inhibition entry in series [13] and in [4] was “Active” throughout. Also, the negative logarithm of the IC50 (pIC50) in series [3] was over 5.00. For the same compound, the result in series [14] was inactive. Besides, the Ratio IC50 in series [5] lay in the range of 2 to 3. Moreover, the inhibition result in series [7] is “inactive”. Further, in series [15], the solubility entry was “Insoluble”.
In the case of `CCCCNCC(O)COc1cc(O)c2c(=O)c3ccccc3oc2c1` (stereo not given), in [1], the pIC50 was 4.00. In addition, in [8], the outcome was inactive.
